Assay results of several laboratories.
Lines come from different studies, so protocols differ.
Target: G protein-coupled receptor kinase 4 (GRK4, Homo sapiens, UniProt P32298)

SMILES | test | conditions | remaining binding
CN(c1nccc(-c2cnn3ncccc23)n1)C1CC1 | binding | 1 µM | 72%
O=C(NCCCN1CCOCC1)c1ccc(Nc2nccc(-c3cc4ccccc4s3)n2)cc1 | binding, competition with immobilised ligand | 1 µM | 1.4%
Nc1c(C(=O)NCc2ccc(C(=O)NCCCC3CCCCC3)cc2)cnn1-c1ccccc1 | cell-free assay, competition with immobilised ligand | 0.1 µM | 100%
C[C@H]1CCN(c2nccc(-c3cnn4ncccc34)n2)C1 | binding | 1 µM | 54%
O=C(c1ccc(Nc2ncc(Cl)c(-c3ccc(Cl)s3)n2)cc1)N1CCC(N2CCCC2)CC1 | binding, competition with immobilised ligand | 1 µM | 1.1%
N[C@H]1CCN(c2nccc(-c3cnn4ncccc34)n2)C1 | binding | 1 µM | 75%
C=CC(=O)N1CCC(C(=O)NCC(=O)N2CCN(c3nc(-c4cnc(N)nc4C(F)F)nc(N4CCOCC4)n3)CC2)CC1 | binding, competition with immobilised ligand | 1 µM | 100%
C[C@@]1(Cc2ccc(C#N)cc2)C(=O)N(c2cc(Cl)cc(Cl)c2)c2ncc(C(=O)NC3(c4nc(C5CCC5)no4)CC3)n21 | cell-free assay, competition with immobilised ligand | 1 µM | 100%
COc1ncc2cc3ccccc3nc2c1C#N | cell-free assay, competition with immobilised ligand | 5 µM | 99%
COc1cnc(Nc2cccc(S(N)(=O)=O)c2)nc1N1CCN(c2ccccc2)CC1 | binding, competition with immobilised ligand | 1 µM | 100%
O=C1CCc2cc(Nc3cc(OC4CCOCC4)c([N+](=O)[O-])cc3Cl)ccc2N1 | cell-free assay, competition with immobilised ligand | 1 µM | 100%
c1cnn2ncc(-c3ccnc(N4CCC45COC5)n3)c2c1 | binding | 1 µM | 81%
COc1cnc(Nc2cccc(S(N)(=O)=O)c2)nc1N1CCN(c2ccccc2)C(=O)C1 | binding, competition with immobilised ligand | 1 µM | 100%
CN(CCCC(F)(F)F)c1nccc(-c2cnn3ncccc23)n1 | binding | 1 µM | 100%
COc1cccc(CNC(=O)c2nc3scc(COCc4ccc(C(=O)O)cc4)c3c(=O)[nH]2)c1 | cell-free assay, competition with immobilised ligand | 1 µM | 72.1%
CC1CCCN1c1nccc(-c2cnn3ncccc23)n1 (stereo not drawn) | binding | 1 µM | 75%
O=C(Nc1c[nH]nc1C(=O)NC1CCNCC1)c1cc(F)cc(F)c1 | binding, competition with immobilised ligand | 1 µM | 100%
O=C(NCCCC1CCCCC1)c1ccc(CNC(=O)c2cnn(-c3ccccc3)c2C(F)(F)F)cc1 | cell-free assay, competition with immobilised ligand | 0.1 µM | 100%
Nc1ncc2c(n1)-c1c([nH]c3ccc(C#CC4CC4)cc13)CCCC2 | binding, competition with immobilised ligand | 1 µM | 91%
O=C(Nc1cccnn1)N1CC(C/C=C/c2cncc(Oc3ccc(C(F)(F)F)cn3)n2)C1 | cell-free assay, competition with immobilised ligand | 1 µM | 100%
Cc1cnc(Nc2ccc(C(=O)N3CCC(N4CCCC4)CC3)cc2)nc1-c1cc2ccccc2s1 | binding, competition with immobilised ligand | 1 µM | 41%
